Screening data (PubChem BioAssay)
UPR XBP1 act – adaptive UPR (XBP1) activation. CHO-XBP1 luciferase reporter, IRE1-XBP1 UPR activation, luminescence; percent of tunicamycin response, DMSO as zero. activation, % at 20 µM. actives 0.33% (n = 330,000);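 active = versus positive control, 20 µM dose yields 30% or more activation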
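Material: CHO-XBP1 cells stably carrying IRE1-XBP1-driven luciferase reporter | Medium: F12 with 10% serum | Compound dosing: 20 µM single concentration, DMSO 1% | Incubation: Overnight seeding at 37 °C, 6 h compound treatment at 37 °C | Detection: Steady-Glo luminescence read | Read-out basis: % activation of reporter signal versus tunicamycin and DMSO controls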
CHOP UPR activ – apoptotic UPR (CHOP) activation; AID 449763; actives 0.34% (n = 330,000); CHO-CHOP luciferase reporter, luminescence; percent of tunicamycin response over DMSO baseline; activation, % at 10 µM;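 active = at 10 µM dose, activation of 40% or more, normalized to positive control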
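Assay system: CHO-CHOP cells, stable luciferase reporter of PERK-eIF2a-CHOP signalling / Buffer or medium: F12 plus 10% serum / Compound dosing: one dose, 10 µM in 0.5% DMSO / Times: 6 h compound treatment, 37 °C / Technique: luciferase luminescence / Read-out: % reporter activation, DMSO baseline versus tunicamycin full activation / Benchmarks: tunicamycin and DMSO controls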
NOD2-RIPK2 inh – blocks binding of human NOD2 to RIPK2 | O43353 | CHO BLA complementation NOD2-RIPK2, CCF4 ratio | inhibition, % at 4.98 µM | actives 0.38% (n = 360,000) | AID 624267; in the data active = inhibition above about 21%
TLR9-MyD88 block – blocks human TLR9 binding to MyD88; Q9NR96+Q99836; CHO BLA complementation TLR9-MyD88, CCF4 FRET ratio; inhibition, % at 4.98 µM; actives 0.21% (n = 340,000);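 active = inhibition above the mean over all tested compounds plus 3 SD, cut at about 21% in these data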
CHOP inhibitor – inhibitors of CHOP induction in ER stress response; CHO-K1 CHOP-promoter luciferase, tunicamycin-induced, 15-18 h; inhibition, % at 10 µM; actives 3.8% (n = 220,000); AID 2732;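 active = compounds that reduced the stress-induced luciferase reporter signal by more than about 70% of percent inhibition, limit read from the data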
TLR4 MyD88 comp – TLR4-MyD88 interaction inhibition in cells; O00206+Q99836; HeLa CL3-4 TLR4/MyD88 BLA complementation, FRET ratio; inhibition, % at 8.4 µM; actives 0.18% (n = 200,000); in the data active = inhibition above about 25%
Target sequence (O00206 whole entry, looked up): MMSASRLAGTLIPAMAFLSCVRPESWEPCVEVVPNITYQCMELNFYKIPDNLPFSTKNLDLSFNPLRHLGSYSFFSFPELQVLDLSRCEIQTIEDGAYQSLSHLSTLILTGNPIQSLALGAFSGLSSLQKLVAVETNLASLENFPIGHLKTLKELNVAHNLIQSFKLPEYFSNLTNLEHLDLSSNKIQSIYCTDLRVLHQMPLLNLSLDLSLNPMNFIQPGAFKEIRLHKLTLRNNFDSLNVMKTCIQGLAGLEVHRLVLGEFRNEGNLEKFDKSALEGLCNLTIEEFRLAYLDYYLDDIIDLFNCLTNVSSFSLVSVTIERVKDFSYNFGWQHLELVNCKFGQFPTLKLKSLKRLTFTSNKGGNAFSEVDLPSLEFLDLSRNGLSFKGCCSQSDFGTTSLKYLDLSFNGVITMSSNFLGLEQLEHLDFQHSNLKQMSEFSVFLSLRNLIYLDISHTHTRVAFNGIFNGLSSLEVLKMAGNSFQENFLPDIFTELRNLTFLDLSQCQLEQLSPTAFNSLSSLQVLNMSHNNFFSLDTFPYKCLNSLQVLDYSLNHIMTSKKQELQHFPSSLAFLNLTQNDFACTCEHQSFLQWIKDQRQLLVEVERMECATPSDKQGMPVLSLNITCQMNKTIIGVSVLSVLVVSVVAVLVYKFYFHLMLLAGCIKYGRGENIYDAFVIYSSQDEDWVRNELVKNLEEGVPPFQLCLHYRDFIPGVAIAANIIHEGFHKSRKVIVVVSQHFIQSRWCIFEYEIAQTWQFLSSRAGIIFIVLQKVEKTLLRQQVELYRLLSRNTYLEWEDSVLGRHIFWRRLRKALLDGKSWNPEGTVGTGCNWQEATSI
Target sequence (Q99836 whole entry, looked up): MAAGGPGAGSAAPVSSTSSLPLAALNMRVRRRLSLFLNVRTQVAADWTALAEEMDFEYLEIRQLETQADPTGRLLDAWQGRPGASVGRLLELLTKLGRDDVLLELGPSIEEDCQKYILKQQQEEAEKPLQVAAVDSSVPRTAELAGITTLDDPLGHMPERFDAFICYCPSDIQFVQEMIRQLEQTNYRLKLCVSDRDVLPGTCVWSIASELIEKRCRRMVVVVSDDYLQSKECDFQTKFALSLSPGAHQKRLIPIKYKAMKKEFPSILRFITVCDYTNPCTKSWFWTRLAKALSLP
Numbers stand for hits. This excerpt belongs to a sample that is enriched for hits.

Screening CCOC(=O)C1=C(CSCC(=O)OC)NC(=O)NC1c1cc(C)ccc1C (stereo not given) returned UPR XBP1 act inactive, CHOP UPR activ inactive, NOD2-RIPK2 inh inactive, TLR9-MyD88 block inactive, CHOP inhibitor inactive and TLR4 MyD88 comp inactive.
For CC(CCl)n1c(=O)c2ccccc2n1S(C)(=O)=O (stereo not given) the results were NOD2-RIPK2 inh inactive.
Oc1ccc2ccccc2c1C=Nc1ccc(N2CCOCC2)cc1 was read as UPR XBP1 act inactive, CHOP UPR activ inactive, CHOP inhibitor 78 and TLR4 MyD88 comp inactive.
Screening CC1(C(=O)NCCC#N)CCN1C(=O)C1(c2ccccc2)CC1 (stereo not given) returned NOD2-RIPK2 inh inactive.
`COc1ccc(Cl)cc1NC(=O)Nc1cccc([N+](=O)[O-])c1C` gave UPR XBP1 act inactive, CHOP UPR activ inactive, NOD2-RIPK2 inh inactive, TLR9-MyD88 block inactive, CHOP inhibitor 84 and TLR4 MyD88 comp inactive.
Cc1ccc(N(CC(=O)Nc2cc(Cl)ccc2Oc2ccccc2)S(C)(=O)=O)cc1C was read as UPR XBP1 act inactive, CHOP UPR activ inactive, NOD2-RIPK2 inh inactive, TLR9-MyD88 block inactive, CHOP inhibitor 89.0 and TLR4 MyD88 comp inactive.
For CCOC(=O)c1ccc(NC(=O)Nc2ccc3c4c(cccc24)C(=O)N3CC)cc1 the results were UPR XBP1 act inactive, CHOP UPR activ inactive, NOD2-RIPK2 inh inactive, TLR9-MyD88 block inactive, CHOP inhibitor 83 and TLR4 MyD88 comp inactive.
Screening CCOC(=O)c1c(NC(=O)CSc2c[nH]c3ccccc23)sc2c1CCC2 returned UPR XBP1 act inactive, CHOP UPR activ inactive, NOD2-RIPK2 inh inactive, TLR9-MyD88 block inactive, CHOP inhibitor inactive and TLR4 MyD88 comp inactive.
Screening Cc1ccc(-c2noc(-c3ccccc3Br)n2)cc1 returned UPR XBP1 act inactive, CHOP UPR activ inactive, NOD2-RIPK2 inh inactive, TLR9-MyD88 block inactive, CHOP inhibitor inactive and TLR4 MyD88 comp inactive.
Oc1c(Cl)cc(Cl)cc1C=Nc1ccc2c(c1)OCCO2 was read as UPR XBP1 act inactive, CHOP UPR activ inactive, NOD2-RIPK2 inh inactive, TLR9-MyD88 block inactive, CHOP inhibitor 87 and TLR4 MyD88 comp inactive.
For Cc1csc(=O)n1CCC(=O)OCC(=O)Nc1cc([N+](=O)[O-])ccc1Cl the results were UPR XBP1 act inactive, CHOP UPR activ inactive, NOD2-RIPK2 inh inactive and TLR9-MyD88 block inactive.
For CCOC(=O)C1CCN(CC(O)COc2ccc(C(C)(C)C)cc2)CC1 (stereo not given) the results were UPR XBP1 act inactive, CHOP UPR activ inactive, NOD2-RIPK2 inh inactive, TLR9-MyD88 block inactive, CHOP inhibitor inactive and TLR4 MyD88 comp inactive.
For COC(=O)c1sc(N)nc1CCNC(=O)OC(C)(C)C the results were NOD2-RIPK2 inh inactive.
Screening Cc1ccc(C(=O)OC2CCS(=O)(=O)c3sccc32)cc1 (stereo not given) returned UPR XBP1 act inactive, CHOP UPR activ inactive, NOD2-RIPK2 inh inactive, TLR9-MyD88 block inactive, CHOP inhibitor 77 and TLR4 MyD88 comp inactive.
Cc1ccc2nc(C(Cl)(Cl)Cl)nc(N/N=C/c3ccncc3)c2c1 was read as UPR XBP1 act inactive, CHOP UPR activ inactive, NOD2-RIPK2 inh inactive, TLR9-MyD88 block inactive, CHOP inhibitor 72.1 and TLR4 MyD88 comp inactive.
`CC(C)COc1ccc(CNC(=S)N/N=C/c2ccc([N+](=O)[O-])cc2)cc1` gave UPR XBP1 act inactive, CHOP UPR activ inactive, NOD2-RIPK2 inh inactive, TLR9-MyD88 block inactive, CHOP inhibitor inactive and TLR4 MyD88 comp inactive.
Cc1ccc(Cn2ccc(NC(=O)c3cc4nc(-c5ccco5)cc(C(F)(F)F)n4n3)n2)cc1 was read as UPR XBP1 act inactive, CHOP UPR activ inactive, NOD2-RIPK2 inh inactive, TLR9-MyD88 block inactive, CHOP inhibitor 93 and TLR4 MyD88 comp inactive.
`CCOc1ccc(-c2cc(CCCC(=O)N3CCN(c4ccc(OC)cc4)CC3)no2)cc1` gave UPR XBP1 act inactive, CHOP UPR activ inactive, NOD2-RIPK2 inh inactive, TLR9-MyD88 block inactive, CHOP inhibitor 94 and TLR4 MyD88 comp inactive.
`O=C1c2ccccc2-c2n[nH]c(=O)c3ccc(N4CCCCC4)c1c23` gave UPR XBP1 act inactive, CHOP UPR activ inactive, NOD2-RIPK2 inh inactive, TLR9-MyD88 block inactive, CHOP inhibitor 79 and TLR4 MyD88 comp inactive.
For Cc1cc(C)nc(Nc2n[nH]c(COc3ccc4ccccc4c3)n2)n1 the results were UPR XBP1 act inactive, CHOP UPR activ inactive, NOD2-RIPK2 inh inactive, TLR9-MyD88 block inactive, CHOP inhibitor 87 and TLR4 MyD88 comp inactive.
`O=C(C[C@H]1C/C=C\CC[C@H](Cc2ccc(F)cc2)C(=O)OC[C@@H](Cc2c[nH]c3ccccc23)NC1=O)NCCO` gave UPR XBP1 act inactive, CHOP UPR activ inactive, NOD2-RIPK2 inh inactive and TLR9-MyD88 block inactive.
For Cc1ccc(Oc2ncnc(N)c2[N+](=O)[O-])cc1 the results were UPR XBP1 act inactive, CHOP UPR activ inactive, NOD2-RIPK2 inh inactive, TLR9-MyD88 block inactive, CHOP inhibitor inactive and TLR4 MyD88 comp inactive.
For CCc1nc2c(OCc3c(C)noc3C)cccn2c1N(C)C(=O)C(C)C the results were NOD2-RIPK2 inh inactive.
Cc1ccc(C)c(N(C(=O)Cn2nnc3ccccc32)C(C(=O)NC(C)(C)C)c2ccsc2)c1 (stereo not given) was read as UPR XBP1 act inactive, CHOP UPR activ inactive, NOD2-RIPK2 inh inactive, TLR9-MyD88 block inactive, CHOP inhibitor 71 and TLR4 MyD88 comp inactive.
Screening Cc1cc(C)c(S(=O)(=O)NCc2ccc3c(c2)cc(C)n3C)c(C)c1 returned UPR XBP1 act inactive, CHOP UPR activ inactive, NOD2-RIPK2 inh inactive, TLR9-MyD88 block inactive, CHOP inhibitor 71 and TLR4 MyD88 comp inactive.
`CCOc1ccc(OCCSc2nc3ccccc3o2)cc1` gave UPR XBP1 act inactive, CHOP UPR activ inactive, NOD2-RIPK2 inh inactive, TLR9-MyD88 block inactive, CHOP inhibitor 77 and TLR4 MyD88 comp inactive.
`C[C@H](CO)N1C[C@H](C)[C@H](CN(C)C(=O)c2ccc3ccn(C)c3c2)OCc2cnnn2CCCC1=O` gave NOD2-RIPK2 inh inactive and TLR9-MyD88 block inactive.
For CCOC(=O)C1CCN(CC(O)COc2ccc(C(C)(C)CC)cc2)CC1 (stereo not given) the results were UPR XBP1 act inactive, CHOP UPR activ inactive, NOD2-RIPK2 inh inactive, TLR9-MyD88 block inactive, CHOP inhibitor 92.6 and TLR4 MyD88 comp inactive.
Cc1ccccc1Cn1c(=O)n(CCC(=O)NCc2ccc3c(c2)OCO3)c(=O)c2ccccc21 was read as UPR XBP1 act inactive, CHOP UPR activ inactive, NOD2-RIPK2 inh inactive, TLR9-MyD88 block inactive, CHOP inhibitor 87 and TLR4 MyD88 comp inactive.
For C[C@H]1CN([C@@H](C)CO)C(=O)c2cc(-c3ccccc3F)cnc2O[C@@H]1CN(C)C(=O)NC1CCCCC1 the results were NOD2-RIPK2 inh inactive and TLR9-MyD88 block inactive.
For Cc1ccc(SCc2cc(=O)[nH]c(Nc3nc(C)c4ccc(C)cc4n3)n2)cc1 the results were UPR XBP1 act inactive, CHOP UPR activ inactive, NOD2-RIPK2 inh inactive, TLR9-MyD88 block inactive, CHOP inhibitor inactive and TLR4 MyD88 comp inactive.
Screening Cc1ccc(CNC(=O)Cn2cnc(S(=O)(=O)N3CCC(C)CC3)c2)o1 returned UPR XBP1 act inactive, CHOP UPR activ inactive, NOD2-RIPK2 inh inactive and TLR9-MyD88 block inactive.
